The text below walks through data of ChEMBL document CHEMBL3286356, “Synthesis and biological comparison of enantiomers of mepenzolate bromide, a muscarinic receptor antagonist with bronchodilatory and anti-inflammatory activities” (Bioorg Med Chem, 2014).

In series [1] the test system is Mus musculus. In words: Antiinflammatory activity against ICR mouse assessed as inhibition of porcine pancreatic elastase-induced increase in MIP-2 level at 7.5 to 38 ug/kg administered intratracheally 1 hr prior to porcine pancreatic elastase challenge measured after 6 hrs by ELISA. It is filed as functional, organism-based. The procedure, abridged:
(§1)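 Male ICR mice, 4-6 weeks old, under isoflurane anaesthesia, given each enantiomer or racemate intratracheally in sterile saline (1 ml/kg) by micropipette; 1 h later PPE (20 U/kg) or saline vehicle given the same way. BALF collected 6 h after PPE; TNF-α, MIP-2, MCP-1 and KC measured by ELISA. Mean ± SEM; Tukey's test.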
On the technique in general: ELISA stands for enzyme-linked immunosorbent assay.

Series [2] has as its system Mus musculus. In words: Antiinflammatory activity against ICR mouse assessed as inhibition of porcine pancreatic elastase-induced increase in MCP-1 level at 7.5 to 38 ug/kg administered intratracheally 1 hr prior to porcine pancreatic elastase challenge measured after 6 hrs by ELISA. It counts as functional, organism-based. A digest of the protocol: as §1
Series [3] concerns Mus musculus. In words: Bronchodilatory activity in ICR mouse assessed as supression of methacholine-induced increase in airway resistance at 38 ug/kg administered intratracheally 1 hr prior to methacholine challenge. It is filed as functional, organism-based. The procedure, abridged: (§2)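 Male ICR mice (4-6 weeks) given compound intratracheally in saline (1 ml/kg). 1 h later, anaesthetised with chloral hydrate (500 mg/kg), tracheotomised, and ventilated at 150 breaths/min, tidal volume 8.7 ml/kg, PEEP 2-3 cmH₂O. Challenged with nebulised methacholine (5 mg/ml), five 20 s exposures 40 s apart. Airway resistance measured after each challenge by snapshot technique. Mean ± SEM.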

The subject of series [4] is Mus musculus. As to the kind of experiment: Antiinflammatory activity against ICR mouse assessed as inhibition of porcine pancreatic elastase-induced increase in KC level at 7.5 to 38 ug/kg administered intratracheally 1 hr prior to porcine pancreatic elastase challenge measured after 6 hrs by ELISA. It is filed as functional, organism-based. The procedure, abridged: as §1

In series [5] the test system is Mus musculus. As to the kind of experiment: Antiinflammatory activity against ICR mouse assessed as inhibition of porcine pancreatic elastase-induced increase in leucocyte count in BALF at 7.5 to 38 ug/kg administered intratracheally 1 hr prior to porcine pancreatic elastase challenge measured after 6 hrs. It counts as functional, organism-based. A digest of the protocol:
(§3)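 Male ICR mice (4-6 weeks), isoflurane-anaesthetised, dosed intratracheally in sterile saline (1 ml/kg) 1 h before intratracheal PPE (20 U/kg) or vehicle. BALF taken 6 h after PPE; total cells counted by hemocytometer, cytospin slides stained with Diff-Quik to get neutrophil fraction of total cells. Mean ± SEM; Tukey's test.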

In series [6] the test system is Mus musculus. In words: Bronchodilatory activity in ICR mouse assessed as supression of methacholine-induced increase in airway resistance at 3.8 ug/kg administered intratracheally 1 hr prior to methacholine challenge. It is filed as functional, organism-based. A digest of the protocol: as §2
Series [7] has as its system Mus musculus. As to the kind of experiment: Increase in heart rate in ICR mouse at 940 to 4700 ug/kg administered intratracheally measure immediately post dosing relative to control. It counts as ADME, organism-based. To be noted: in vivo, inhaled_or_intranasal. A digest of the protocol: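 Male ICR mice (4-6 weeks) given compound intratracheally in sterile saline (1 ml/kg) under isoflurane; anaesthetised with chloral hydrate (500 mg/kg), pulse-oximeter sensor attached to thigh after 20 min. Heart rate (beats per minute) recorded immediately after dosing; percentage change from baseline to peak calculated. Mean ± SEM; Tukey's test.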

Series [8] relates to Mus musculus. In words: Antiinflammatory activity against ICR mouse assessed as inhibition of porcine pancreatic elastase-induced increase in TNF-alpha level at 7.5 to 38 ug/kg administered intratracheally 1 hr prior to porcine pancreatic elastase challenge measured after 6 hrs by ELISA. It is filed as functional, organism-based. The procedure, abridged:
as §1

For series [9], the system named is Mus musculus. In words: Antiinflammatory activity against ICR mouse assessed as inhibition of porcine pancreatic elastase-induced increase in neutrophil count in BALF at 7.5 to 38 ug/kg administered intratracheally 1 hr prior to porcine pancreatic elastase challenge measured after 6 hrs. It is filed as functional, organism-based. The procedure, abridged:
as §3

The test system of series [10] is Mus musculus. In words: Suppression of fecal pellet output in ICR mouse at 4.7 mg/kg administered intratracheally 1 hr prior to restraint stress measured for 1 hr relative to control. It counts as organism-based, Feces. Set-up: dose 4.7 mg/kg, route endotracheal. The settings on record: in vivo, inhaled_or_intranasal. The procedure, abridged:
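Male ICR mice (4-6 weeks) dosed intratracheally in sterile saline (1 ml/kg) under isoflurane; vehicle controls received saline alone. One hour later each mouse was restrained individually in a 50 ml tube for 1 h, and fecal pellets excreted during restraint were counted. Mean ± SEM; Tukey's test.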

Series [11] in a line: Drug level in ICR mouse lung at 20 mg/kg administered intratracheally after 15 mins. It is filed as ADME, organism-based. Set-up: dose 20 mg/kg, route endotracheal. The settings on record: inhaled or intranasal, read-out: Drug uptake. The procedure, abridged: (§4)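 Male ICR mice (4-6 weeks) under isoflurane given the enantiomer in sterile saline (1 ml/kg) intratracheally by micropipette. Whole lungs taken at indicated times, homogenised in sterile PBS with 50 U/ml heparin, centrifuged; 300 µl aliquot ultrafiltered and filtrate analysed by chiral HPLC (Chiralpak IA; water with 0.1 M KPF6/acetonitrile 30:70, 1.0 mL/min). Level expressed as µg/lung; mean ± SEM, n = 3.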

For series [12], the system named is Lung. As to the kind of experiment: Drug level in ICR mouse lung treated intratracheally with 20 mg/kg (S)-Mepenzolate after 5 to 30 mins. It is filed as ADME, organism-based. Set-up: dose 20 mg/kg, route endotracheal. To be noted: in vivo, inhaled_or_intranasal. A digest of the protocol:
as §4

Series [13] is described as follows: Drug level in ICR mouse lung at 20 mg/kg administered intratracheally after 30 mins. It is filed as ADME, organism-based. Set-up: dose 20 mg/kg, route endotracheal. The settings on record: inhaled or intranasal, read-out: Drug uptake. The procedure, abridged: as §4
A short description of series [14]: Drug level in ICR mouse lung at 20 mg/kg administered intratracheally after 5 mins. It is filed as ADME, organism-based. Further details: dose 20 mg/kg, route endotracheal. To be noted: inhaled or intranasal, read-out: Drug uptake. The procedure, abridged: as §4
In series [15] the test system is Lung. In words: Drug level in ICR mouse lung treated intratracheally with 20 mg/kg (R)-Mepenzolate after 5 to 30 mins. To be noted: in vivo, inhaled_or_intranasal. It is filed as ADME, organism-based. Further details: dose 20 mg/kg, route endotracheal. The procedure, abridged:
as §4

Each structure is given as a SMILES string. The source made the active and inactive calls. The calls are words filed in the database; no cut-off is given here.

With `C[N+]1(C)CCCC(OC(=O)C(O)(c2ccccc2)c2ccccc2)C1.[Br-]` (racemic) [MEPENZOLATE BROMIDE], the outcome in the series on Mus musculus [1], with Mus musculus [2], with Mus musculus [3], in the series on Mus musculus [4], in the series on Mus musculus [5] and with Mus musculus [6] was Active. Moreover, the outcome in the series with Mus musculus [8] and in the series on Mus musculus [9] was Active. The Activity entry with Mus musculus [7] and with Mus musculus [10] was “Toxic” throughout.
Consider `C[N+]1(C)CCC[C@@H](OC(=O)C(O)(c2ccccc2)c2ccccc2)C1.[Br-]`, for which the concentration at 0.25 h in [11] turned out to be 6300 ng/mL. Moreover, the result in the series with Mus musculus [1], with Mus musculus [2], in the series with Mus musculus [3], with Mus musculus [4], in the series on Mus musculus [5] and with Mus musculus [6] was Active. For the same compound, the result with Mus musculus [8] and in the series with Mus musculus [9] was Active. Further, the Drug metabolism entry in the series on Lung [12] is “metabolite_notdetected”. Besides, the concentration at 0.5 h in [13] came out at 5100 ng/mL. For the same compound, the Activity entry in the series on Mus musculus [7] and with Mus musculus [10] was “Toxic” each time. Besides, the concentration at 5 min in series [14] was found to be 44500 ng/mL.
In the case of `C[N+]1(C)CCC[C@H](OC(=O)C(O)(c2ccccc2)c2ccccc2)C1.[Br-]`, in series [11], the concentration at 0.25 h was 7600 ng/mL. Further, the outcome with Mus musculus [1], in the series with Mus musculus [2], with Mus musculus [3], in the series with Mus musculus [4], in the series with Mus musculus [5] and with Mus musculus [8] was Active. In addition, the outcome with Mus musculus [9] was Active. For the same compound, the Drug metabolism result with Lung [15] was “metabolite_notdetected”. Besides, the concentration at 0.5 h in series [13] turned out to be 6200 ng/mL. Moreover, the outcome with Mus musculus [6] was inactive. For the same compound, the Activity entry with Mus musculus [7] was “Toxic”; in the series with Mus musculus [10], “Non-toxic”. Besides, in series [14], the concentration at 5 min was determined as 36400 ng/mL.
